Results published in ChEMBL document CHEMBL3046238, “Synthesis and biological activity evaluation of 1,2,3-thiadiazole derivatives as potential elicitors with highly systemic acquired resistance” (2009).
Activity calls are given as the source filed them. The calls are words filed in the database; no cut-off is given here.

Tests used:
Assay type in all cases: functional
Fusarium fujikuroi = experiment: Antifungal activity against Fusarium fujikuroi assessed as growth inhibition at 50 ug/mL measured after 2 days post dose; details: 48 h, read-out: GI
Phomopsis asparagi = experiment: Antifungal activity against Phomopsis asparagi assessed as growth inhibition at 50 ug/mL measured after 2 days post dose; details: for inhibition of growth at 50 µg/mL: 48 h, read-out: GI
Botrytis cinerea = experiment: Antifungal activity against Botryotinia fuckeliana assessed as growth inhibition at 50 ug/mL measured after 2 days post dose; details: for inhibition of growth at 50 µg/mL: 48 h, read-out: GI
Alternaria solani = experiment: Antifungal activity against Alternaria solani assessed as growth inhibition at 50 ug/mL measured after 2 days post dose; details: 48 h, read-out: GI
Colletotrichum lagenaria = experiment: Antifungal activity against Colletotrichum lagenaria assessed as growth inhibition at 50 ug/mL measured after 2 days post dose; details: 48 h, read-out: GI
Fusarium oxysporum = experiment: Antifungal activity against Fusarium oxysporum assessed as growth inhibition at 50 ug/mL measured after 2 days post dose; details: for inhibition of growth at 50 µg/mL: 48 h, read-out: GI
Alternaria mali = experiment: Antifungal activity against Alternaria mali assessed as growth inhibition at 50 ug/mL measured after 2 days post dose; details: for inhibition of growth at 50 µg/mL: 48 h, read-out: GI
Alternaria kikuchiana = experiment: Antifungal activity against Alternaria kikuchiana assessed as growth inhibition at 50 ug/mL measured after 2 days post dose; details: for inhibition of growth at 50 µg/mL: 48 h, read-out: GI
[1] = system: Colletotrichum gloeosporioides; experiment: Antifungal activity against Glomerella cingulata assessed as growth inhibition at 50 ug/mL measured after 2 days post dose; details: for inhibition of growth at 50 µg/mL: 48 h, read-out: GI
Sclerotinia sclerotiorum = experiment: Antifungal activity against Sclerotinia sclerotiorum assessed as growth inhibition at 50 ug/mL measured after 2 days post dose; details: for inhibition of growth at 50 µg/mL: 48 h, read-out: GI
[2] = system: Fusarium oxysporum f. sp. vasinfectum; experiment: Antifungal activity against Fusarium oxysporum f. sp. vasinfectum assessed as growth inhibition at 50 ug/mL measured after 2 days post dose; details: for inhibition of growth at 50 µg/mL: 48 h, read-out: GI
Ustilaginoidea virens = experiment: Antifungal activity against Villosiclava virens assessed as growth inhibition at 50 ug/mL measured after 2 days post dose; details: for inhibition of growth at 50 µg/mL: 48 h, read-out: GI
Mycosphaerella arachidis = experiment: Antifungal activity against Mycosphaerella arachidis assessed as growth inhibition at 50 ug/mL measured after 2 days post dose; details: 48 h, read-out: GI
Cytospora mali = experiment: Antifungal activity against Valsa mali assessed as growth inhibition at 50 ug/mL measured after 2 days post dose; details: for inhibition of growth at 50 µg/mL: 48 h, read-out: GI
Fusarium graminearum = experiment: Antifungal activity against Fusarium graminearum assessed as growth inhibition at 50 ug/mL measured after 2 days post dose; details: 48 h, read-out: GI
Procedure, shortened: (§1)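 Compound stock at 500 μg/mL in DMF, diluted with sterile water in the dish and mixed into potato dextrose agar before setting. A 4 mm diameter fungal plug is placed on the plate and cultured at 24-26 °C. Colony diameter is measured after 2 days.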

Tobacco mosaic virus [3] = experiment: (§2) Induction of systemic acquired resistance against Tobacco mosaic virus (TMV) in tobacco plants exposed to 500 ug/mL compound through leaf spray followed by 7 days culture under green house conditions assessed as inhibition of viral growth in leaves infected with Tobacco mosaic virus (TMV) measured 72 hr post viral infection by half-leaf juice rubbing method; parameters: scale not given: the % may be the effect or the level left
Procedure, shortened: (§3)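 Tobacco plants received compound by leaf spray or by soil irrigation, with double-distilled water as CK. Newly grown leaves were then rub-inoculated with TMV (5.88×10-2 μg/mL), and plants were kept at 25 °C for 72 h. Lesions on inoculated leaves were counted. Inhibition = (CK−A)/CK×100 from mean lesion numbers versus control.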

Puccinia triticina = experiment: Antifungal activity against Puccinia triticina inoculated on 500 ug/mL compound pre-treated wheat plants with 3 to 5 leaves assessed as growth inhibition
Procedure, shortened: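 Healthy wheat plants at the 3-5 leaf stage were sprayed with compound (500 μg/mL) and then inoculated with spores. Inhibition percentage was calculated against the corresponding spore stack.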

Tobacco mosaic virus [4] = experiment: as §2, with “50” for “500”; parameters: scale not given: the % may be the effect or the level left; procedure, shortened: as §3
[5] = system: Botryosphaeria berengeriana; experiment: Antifungal activity against Botryosphaeria berengeriana assessed as growth inhibition at 50 ug/mL measured after 2 days post dose; details: 48 h, read-out: GI
Ceratobasidium cereale = experiment: Antifungal activity against Ceratobasidium cereale assessed as growth inhibition at 50 ug/mL measured after 2 days post dose; details: 48 h, read-out: GI
Rhizoctonia solani = experiment: Antifungal activity against Rhizoctonia solani assessed as growth inhibition at 50 ug/mL measured after 2 days post dose; details: 48 h, read-out: GI
Phytophthora infestans = experiment: Antifungal activity against Phytophthora infestans assessed as growth inhibition at 50 ug/mL measured after 2 days post dose; procedure, shortened: as §1

Row | Structure (SMILES) | inhibition of growth at 50 µg/mL (Fusarium fujikuroi) [%] | growth inhibition (GI) (Phomopsis asparagi) | inhibition of growth at 50 µg/mL (Botrytis cinerea) [%] | inhibition of growth at 50 µg/mL (Alternaria solani) [%] | inhibition of growth at 50 µg/mL (Colletotrichum lagenaria) [%] | inhibition of growth at 50 µg/mL (Alternaria kikuchiana) [%] | inhibition of growth at 50 µg/mL (Sclerotinia sclerotiorum) [%] | growth inhibition (GI) (Ustilaginoidea virens) | inhibition of growth at 50 µg/mL (Mycosphaerella arachidis) [%] | inhibition of growth at 50 µg/mL (Cytospora mali) [%] | inhibition of growth at 50 µg/mL (Fusarium graminearum) [%] | Activity (Tobacco mosaic virus [3]) [%] | inhibition of growth at 50 µg/mL (Phomopsis asparagi) [%] | inhibition of growth at 50 µg/mL (Fusarium oxysporum) [%] | inhibition of growth at 50 µg/mL (Alternaria mali) [%] | inhibition of growth at 50 µg/mL [1] [%] | growth inhibition (GI) (Puccinia triticina) | inhibition of growth at 50 µg/mL [2] [%] | inhibition of growth at 50 µg/mL (Ustilaginoidea virens) [%] | growth inhibition (GI) (Botrytis cinerea) | further results
1 | CCCCCCc1cnc(NC(=O)c2snnc2C)s1 | 64.3 | inactive | 25 | 21 | 26.7 | 0 | 71.4 | inactive | 29.4 | 31 | 0 | 0 | – | – | – | – | – | – | – | – | growth inhibition (GI) (Fusarium oxysporum): inactive; growth inhibition (GI) (Alternaria mali): inactive; growth inhibition (GI) [1]: inactive; growth inhibition (GI) [2]: inactive
2 | CCc1sc(NC(=O)c2snnc2C)nc1-c1ccc(Cl)cc1Cl | 64.3 | – | 40 | 33.3 | 26.7 | 37.5 | 61.5 | – | 14.3 | 44.4 | 25 | 0 | 12.5 | 13.3 | 35 | 20.1 | 0% | 20 | 33.3 | – | –
3 | COc1ccc(-c2csc(NC(=O)c3snnc3C)n2)cc1 | 10.5 | inactive | – | 4 | 5.9 | – | 5.6 | inactive | 14.3 | 8.7 | 25 | 35 | – | 3.3 | 15.5 | 4 | 45% | 0 | – | inactive | growth inhibition (GI) (Alternaria kikuchiana): inactive
4 | Cc1nnsc1C(=O)Nc1nc(-c2ccccc2)cs1 | 64.3 | – | 8.3 | 15.8 | 6.7 | 37.5 | 47.3 | – | 14.3 | 22.2 | 18.8 | 70 | 6.3 | 13.3 | 10 | 15.8 | 0% | 40 | 55.6 | – | Activity (Tobacco mosaic virus [4]): 74%
5 | Cc1nnsc1C(=O)Nc1nc(-c2ccc([N+](=O)[O-])cc2)cs1 | 5.3 | inactive | – | 20 | 17.6 | 0 | 11.1 | inactive | 35.7 | 26.1 | 37.5 | 0 | – | 13.3 | 24.1 | 8 | inactive | 14.3 | – | inactive | –
6 | COc1ccc(-c2nnc(-c3snnc3C)o2)cc1 | 0 | – | 31 | 17.6 | – | – | 23.5 | – | 17.6 | 47.2 | 37.9 | 80 | – | 0 | 37.9 | 29.4 | 0% | 0 | 29.4 | – | Activity (Tobacco mosaic virus [4]): 78%; inhibition of growth at 50 µg/mL [5]: 33.3%; inhibition of growth at 50 µg/mL (Ceratobasidium cereale): 31%; inhibition of growth at 50 µg/mL (Rhizoctonia solani): 0%; growth inhibition (GI) (Phytophthora infestans): inactive
7 | CCCc1sc(NC(=O)c2snnc2C)nc1-c1ccc(Cl)cc1Cl | 21.1 | inactive | – | 4 | 11.8 | – | 22.2 | inactive | 35.7 | 4.3 | 25 | 20 | – | 10 | 6.9 | 12 | 30% | 3.6 | – | inactive | growth inhibition (GI) (Alternaria kikuchiana): inactive
8 | Cc1nnsc1C(=O)Nc1nc(-c2ccc(Cl)cc2)cs1 | 64.3 | – | 12 | 0 | 13.3 | 0 | 61.5 | – | 29.4 | 88.9 | 18.8 | 40 | 37.5 | 46.7 | 15 | 68.4 | 0% | 40 | 11.1 | – | –
9 | COc1cccc(-c2nnc(-c3snnc3C)o2)c1 | 17.2 | – | 13.8 | 11.7 | – | – | 23.5 | – | 17.6 | 41.2 | 31 | 0 | – | 0 | 27.6 | 0 | 39% | 0 | 0 | – | inhibition of growth at 50 µg/mL [5]: 33.3%; inhibition of growth at 50 µg/mL (Ceratobasidium cereale): 13.8%; inhibition of growth at 50 µg/mL (Rhizoctonia solani): 0%; inhibition of growth at 50 µg/mL (Phytophthora infestans; 48 h, read-out: GI): 20%
10 | CCc1cnc(NC(=O)c2snnc2C)s1 | 0 | – | 0 | 21 | 26.7 | 43.8 | 3.3 | – | 35.7 | 61.1 | 50 | 30 | 31.3 | 53.3 | 25 | 36.8 | – | 5 | 50 | – | –
11 | Cc1csc(NC(=O)c2snnc2C)n1 | 64.3 | inactive | – | 35.7 | 17.6 | 17.6 | – | inactive | 29.4 | – | 7.1 | 70 | – | 15 | 50 | – | inactive | – | – | inactive | Activity (Tobacco mosaic virus [4]): 81%; growth inhibition (GI) [1]: inactive; growth inhibition (GI) (Sclerotinia sclerotiorum): inactive; growth inhibition (GI) [2]: inactive; growth inhibition (GI) (Cytospora mali): inactive
